Measurements taken from article PMC5909815 (Nature chemical biology, 2017).

Legend:
[1] = system: multiple cell lines (H650, H1155, H23); assay: relative cell counts after treatment with selective inhibitors; format: cell-based; details: 72 h
How it was run: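 Cells were treated 72 h with test inhibitors at 1.5 μM (20 μM for FMK and SL0101), diluted from 10 mM DMSO stocks in complete RPMI. Viable cells were counted in triplicate by trypan blue exclusion on a hemocytometer. Data are biological triplicates each in technical triplicate, reported as median ± SD relative counts.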

H1155 cells [2] = assay: apoptosis by cleaved caspase 3/7 and PARP1; format: cell-based; details: for apoptosis, single drug: single drug treatment
H1155 cells [3] = assay: cell viability, combination of inhibitors with paclitaxel; format: cell-based
[4] = system: ALK-negative NSCLC cell lines (most sensitive cells); assay: CellTiter-Glo cell viability, dose-response curves; format: cell-based
[5] = system: NSCLC cell lines (KRAS-mutant H650, H1155 and H23 cells); assay: phenotypic drug screen, cell viability; format: cell-based; details: 72 h, 2.5 μM; ALK-negative lines
How it was run: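 Phenotypic screen: 240 compounds were tested across 20 NSCLC cell lines, seeded 1000 cells/well in 384-well plates and treated 24 h later. Compounds were diluted from 10 mM DMSO stocks in complete RPMI to final 0.5 μM and 2.5 μM for 72 h in biological duplicate. Viability was read by CellTiter-Glo luminescence and profiles were grouped by unsupervised hierarchical clustering.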

NSCLC cells = assay: cell cycle analysis by flow cytometry; format: cell-based
How it was run: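 Cell cycle: after incubation, cells were harvested, fixed in 70% cold ethanol and held at −20°C. They were then washed in PBS and stained with 1 μg/mL DAPI in 0.1% Triton X-100/PBS. DNA content was measured by flow cytometry and cell-cycle phases were modelled from the histograms.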

FER = FER (Homo sapiens, UniProt P16591); assay: in vitro kinase assay; format: biochemical
AMPKα1 = AMPKα1 (Homo sapiens, UniProt Q13131); assay: in vitro kinase assay; format: biochemical
How it was run: (§1)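 Biochemical kinase IC50s were determined by two contract providers. One used a 10-dose 3-fold serial dilution from 20 μM and the other a 9-dose 3-fold dilution from 20 μM, each in technical duplicate. Reported values are the mean of the combined datasets.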

ERK1/2 = assay: in vitro kinase assay; format: biochemical; details: at 1.5 μM
mTOR = mTOR (Homo sapiens, UniProt P42345); assay: in vitro kinase assay; format: biochemical; details: at 1.5 μM
FAK1 and RSK1/2 = assay: c-ceritinib pulldown competition with free ceritinib; format: binding; details: 20 μM unmodified ceritinib, H650 cell lysate
[6] = target: RSK1/2 C-terminal kinase domain (CTKD); assay: cross-competition pulldown with NTKD or CTKD inhibitors; format: binding; details: H650 lysate ± 20 μM BI-D1870 or FMK
[7] = system: RSK1/2 S380/S386 autophosphorylation in H23 cells; assay: Western blot, RSK1/2 autophosphorylation; format: cell-based; details: 3 h
How it was run: (§2)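 H23 cells were treated for 3 h with test compounds: FMK at 20 μM, OSI-906 and PF-573228 at 1.5 μM. Target phosphorylation and downstream signals were read by western blot with HRP-conjugated secondary antibodies; n = 3.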

[8] = system: AKT phosphorylation in H23 cells; assay: Western blot, AKT phosphorylation; format: cell-based; details: 3 h
How it was run: as §2

[9] = system: autophosphorylation of FAK1 in H23 cells; assay: Western blot, FAK1 autophosphorylation; format: cell-based; details: 3 h
How it was run: as §2

[10] = system: ERK phosphorylation in H23 cells; assay: Western blot, ERK phosphorylation; format: cell-based; details: 3 h
How it was run: as §2

[11] = system: phosphorylation of RPS6 at S235/236; assay: Immunoblot, RPS6 phosphorylation; format: cell-based
[12] = system: phosphorylation of YB1 at S102; assay: Immunoblot, YB1 phosphorylation; format: cell-based; details: 3 h treatment
How it was run: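 YB1 phosphorylation was read by immunoblot after 3 h treatment: FMK 20 μM, OSI-906 1.5 μM, PF-573228 1.5 μM. Lysis was in NP40/Tris pH 7.5/glycerol/MgCl₂/NaCl buffer with phosphatase and protease inhibitors. Detection used HRP-conjugated anti-rabbit or anti-mouse secondaries.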

H650 and H1155 cells = assay: cell viability, combination with paclitaxel; format: cell-based; details: 72 h
How it was run: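 Cells were plated at 1000 cells/well in 384-well format and dosed 24 h later with test compound alone or with the partner agent, each diluted in culture medium. After 72 h, viability was read by CellTiter-Glo luminescence (n = 3). Dose-response curves were fitted, and combination effects were scored by the Bliss model or by the Chou-Talalay combination index.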

H460 cells [13] = assay: cell viability, combination with paclitaxel; format: cell-based
H460 cells [14] = assay: clonogenic assay, combination with paclitaxel; format: cell-based; details: 7 days
[15] = system: NRAS-mutant H1299 LCLC cells; assay: cell viability, combination with paclitaxel; format: cell-based
[16] = system: PDX tumor models with high pFAK1 staining (PDX1, PDX2, PDX3); assay: ex vivo soft-agar 3D clonogenic assay, combination with paclitaxel; format: cell-based; details: particularly at low drug concentrations
[17] = patient plasma; cited from earlier work
ALK = ALK (Homo sapiens, UniProt Q9UM73); assay: in vitro kinase assay; format: biochemical
How it was run: as §1

EML4-ALK = EML4-ALK (Homo sapiens, UniProt Q9HC35+Q9UM73); assay: c-ceritinib pulldown; format: binding; details: immobilized compound, cell lysate

Sequence of AMPKα1 (Q13131 whole entry): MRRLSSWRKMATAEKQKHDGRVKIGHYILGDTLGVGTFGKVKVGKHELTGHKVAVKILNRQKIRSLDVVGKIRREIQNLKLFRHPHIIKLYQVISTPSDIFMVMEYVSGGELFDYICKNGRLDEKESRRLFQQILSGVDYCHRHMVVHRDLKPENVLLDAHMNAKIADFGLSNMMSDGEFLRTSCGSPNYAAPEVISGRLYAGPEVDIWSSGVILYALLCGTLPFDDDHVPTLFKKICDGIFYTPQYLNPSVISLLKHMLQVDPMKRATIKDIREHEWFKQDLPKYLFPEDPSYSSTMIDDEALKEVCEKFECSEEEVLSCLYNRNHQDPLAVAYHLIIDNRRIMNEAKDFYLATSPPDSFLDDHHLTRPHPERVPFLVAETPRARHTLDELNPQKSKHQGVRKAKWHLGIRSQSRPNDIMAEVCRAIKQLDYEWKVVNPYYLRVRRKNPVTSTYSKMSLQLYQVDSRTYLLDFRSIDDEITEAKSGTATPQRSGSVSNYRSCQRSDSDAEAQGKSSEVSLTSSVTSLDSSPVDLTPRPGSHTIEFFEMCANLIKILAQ
Sequence of AMPKα1 (Q9Y478 whole entry partner): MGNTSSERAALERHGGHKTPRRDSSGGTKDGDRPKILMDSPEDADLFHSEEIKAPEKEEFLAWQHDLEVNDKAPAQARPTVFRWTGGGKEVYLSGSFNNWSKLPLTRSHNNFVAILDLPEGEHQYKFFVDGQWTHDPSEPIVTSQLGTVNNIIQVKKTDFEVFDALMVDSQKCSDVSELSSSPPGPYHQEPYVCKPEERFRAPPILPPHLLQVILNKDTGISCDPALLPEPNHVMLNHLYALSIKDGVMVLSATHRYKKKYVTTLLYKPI
Sequence of AMPKα1 (P54619 whole entry partner): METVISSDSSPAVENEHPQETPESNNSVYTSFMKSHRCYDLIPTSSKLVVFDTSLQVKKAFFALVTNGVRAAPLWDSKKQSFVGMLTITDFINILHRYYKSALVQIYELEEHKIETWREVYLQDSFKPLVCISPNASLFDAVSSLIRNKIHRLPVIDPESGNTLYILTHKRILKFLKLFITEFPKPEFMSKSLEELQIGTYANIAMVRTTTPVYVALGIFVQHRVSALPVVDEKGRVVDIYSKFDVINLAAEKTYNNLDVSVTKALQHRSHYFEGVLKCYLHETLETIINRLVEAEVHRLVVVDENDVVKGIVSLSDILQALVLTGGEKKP
Sequence of ALK (Q9UM73 19-1620): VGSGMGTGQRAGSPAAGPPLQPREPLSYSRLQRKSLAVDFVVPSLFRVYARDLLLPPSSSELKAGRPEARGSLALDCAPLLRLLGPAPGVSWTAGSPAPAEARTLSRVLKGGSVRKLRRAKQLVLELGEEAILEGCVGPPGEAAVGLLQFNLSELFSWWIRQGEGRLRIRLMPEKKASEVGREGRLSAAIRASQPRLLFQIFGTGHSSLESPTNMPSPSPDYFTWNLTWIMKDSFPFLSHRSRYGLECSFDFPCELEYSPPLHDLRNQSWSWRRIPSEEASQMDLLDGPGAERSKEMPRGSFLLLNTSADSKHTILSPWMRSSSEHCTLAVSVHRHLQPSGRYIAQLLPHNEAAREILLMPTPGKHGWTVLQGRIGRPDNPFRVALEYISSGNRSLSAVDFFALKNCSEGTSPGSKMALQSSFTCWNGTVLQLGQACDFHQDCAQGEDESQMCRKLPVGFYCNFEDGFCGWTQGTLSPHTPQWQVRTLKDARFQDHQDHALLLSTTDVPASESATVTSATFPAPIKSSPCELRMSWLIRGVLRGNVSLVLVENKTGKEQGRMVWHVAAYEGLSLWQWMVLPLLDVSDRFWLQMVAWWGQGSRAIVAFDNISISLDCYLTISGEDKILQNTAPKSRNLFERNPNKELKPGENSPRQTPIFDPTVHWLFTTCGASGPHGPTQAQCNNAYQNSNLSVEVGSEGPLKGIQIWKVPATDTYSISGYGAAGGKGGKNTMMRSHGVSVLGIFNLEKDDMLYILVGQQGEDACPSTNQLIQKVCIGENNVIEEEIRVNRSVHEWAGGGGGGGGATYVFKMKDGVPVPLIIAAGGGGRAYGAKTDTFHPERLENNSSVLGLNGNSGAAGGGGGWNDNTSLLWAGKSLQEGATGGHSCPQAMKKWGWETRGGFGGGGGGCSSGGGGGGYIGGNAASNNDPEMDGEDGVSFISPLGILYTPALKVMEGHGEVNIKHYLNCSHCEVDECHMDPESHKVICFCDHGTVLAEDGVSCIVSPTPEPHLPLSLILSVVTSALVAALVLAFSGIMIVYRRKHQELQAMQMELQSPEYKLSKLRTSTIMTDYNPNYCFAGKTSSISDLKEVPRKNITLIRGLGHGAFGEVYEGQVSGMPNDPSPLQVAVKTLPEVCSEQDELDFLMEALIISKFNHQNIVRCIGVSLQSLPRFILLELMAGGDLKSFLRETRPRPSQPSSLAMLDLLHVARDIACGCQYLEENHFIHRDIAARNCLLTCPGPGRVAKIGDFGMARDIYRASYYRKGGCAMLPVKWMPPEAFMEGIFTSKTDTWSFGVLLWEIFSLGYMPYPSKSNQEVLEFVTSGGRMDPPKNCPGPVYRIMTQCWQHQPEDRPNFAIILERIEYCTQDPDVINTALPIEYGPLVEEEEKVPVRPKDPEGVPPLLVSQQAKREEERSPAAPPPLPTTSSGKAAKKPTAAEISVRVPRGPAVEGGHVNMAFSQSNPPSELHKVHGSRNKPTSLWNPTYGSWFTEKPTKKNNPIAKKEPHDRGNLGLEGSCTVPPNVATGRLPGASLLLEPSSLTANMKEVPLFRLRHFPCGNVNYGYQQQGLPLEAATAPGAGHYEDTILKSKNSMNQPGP
Sequence of FER (P16591 whole entry): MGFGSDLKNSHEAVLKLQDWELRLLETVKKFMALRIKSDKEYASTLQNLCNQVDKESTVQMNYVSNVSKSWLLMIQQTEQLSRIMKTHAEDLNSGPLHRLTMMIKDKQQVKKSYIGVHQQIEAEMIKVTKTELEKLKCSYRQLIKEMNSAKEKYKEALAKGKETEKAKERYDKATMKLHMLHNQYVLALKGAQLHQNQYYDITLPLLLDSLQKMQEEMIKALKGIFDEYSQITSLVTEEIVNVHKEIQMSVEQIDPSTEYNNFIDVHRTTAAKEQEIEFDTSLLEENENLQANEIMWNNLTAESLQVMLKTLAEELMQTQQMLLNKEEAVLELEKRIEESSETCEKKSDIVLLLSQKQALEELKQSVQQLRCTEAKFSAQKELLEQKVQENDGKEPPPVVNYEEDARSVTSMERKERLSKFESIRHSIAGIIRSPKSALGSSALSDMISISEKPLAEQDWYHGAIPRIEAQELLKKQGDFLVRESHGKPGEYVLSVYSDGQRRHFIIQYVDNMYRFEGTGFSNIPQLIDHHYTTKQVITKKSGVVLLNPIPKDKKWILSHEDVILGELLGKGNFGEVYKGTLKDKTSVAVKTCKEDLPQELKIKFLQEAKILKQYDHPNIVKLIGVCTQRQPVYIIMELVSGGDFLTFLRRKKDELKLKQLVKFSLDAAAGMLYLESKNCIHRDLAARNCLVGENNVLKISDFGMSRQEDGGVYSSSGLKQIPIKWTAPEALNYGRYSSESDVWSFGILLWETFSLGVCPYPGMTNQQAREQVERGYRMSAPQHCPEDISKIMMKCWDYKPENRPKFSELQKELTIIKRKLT

## C[C@]1(O)C[C@@H](c2nc(-c3ccc4ccc(-c5ccccc5)nc4c3)c3c(N)nccn32)C1 [OSI-906]
[1]; 1.5 μM
  effect on viability, single agent: little effect

## CC(=O)O[C@H]1C(=O)[C@@]2(C)[C@H]([C@H](OC(=O)c3ccccc3)[C@]3(O)C[C@H](OC(=O)[C@H](O)[C@@H](NC(=O)c4ccccc4)c4ccccc4)C(C)=C1C3(C)C)[C@]1(OC(C)=O)CO[C@@H]1C[C@@H]2O [paclitaxel]
H1155 cells [2]
  apoptosis, single drug: no effect

## CS(=O)(=O)c1cccc(CNc2nc(Nc3ccc4c(c3)CCC(=O)N4)ncc2C(F)(F)F)c1 [PF-573228]
[1]; 1.5 μM
  effect on viability, single agent: little effect

## CNC(=O)c1ccccc1Nc1nc(Nc2ccc3c(c2OC)CCC[C@H](N2CCN(CCO)CC2)C3)ncc1Cl [CEP-37440]
H1155 cells [3]
  synergy with paclitaxel: strongly synergized

## Cc1ccc(-c2c(C(=O)CF)n(CCCO)c3ncnc(N)c23)cc1 [FMK]
[1]; 20 μM
  effect on viability, single agent: little effect

## CN(C)C(=O)c1cc2cnc(Nc3ccc(N4CCNCC4)cn3)nc2n1C1CCCC1 [ribociclib]
H1155 cells [3]
  synergy with paclitaxel: did not exhibit synergy

## CC(=O)O[C@@H]1[C@@H](OC(C)=O)[C@@H](O)[C@H](Oc2c(-c3ccc(O)cc3)oc3cc(O)cc(O)c3c2=O)O[C@H]1C [SL0101]
[1]; 20 μM
  effect on viability, single agent: little effect

## Cc1cc(Nc2ncc(Cl)c(Nc3ccccc3S(=O)(=O)C(C)C)n2)c(OC(C)C)cc1C1CCNCC1 [ceritinib, 5-Chloro-N2-(2-isopropoxy-5-methyl-4-(piperidin-4-yl)phenyl)-N4-(2-(isopropylsulfonyl)phenyl)pyrimidine-2,4-diamine]
[4]; 72 h, read-out: IC50, inhibition of viability
  IC50: 1 to 2 µM
[4]; read-out: Emax, viability
  viability at 4 µM: 0%
[5]
  activity in viability screen: specific ALK-independent activity
NSCLC cells
  cell cycle effect: G1 cell cycle arrest
FER
  IC50: 0.005 µM
AMPKα1
  IC50: 2.5 µM
ERK1/2
  inhibition: not significantly inhibited
mTOR
  inhibition: not significantly inhibited
FAK1 and RSK1/2
  competition from the affinity matrix: competed away
[6]
  kinase domain bound: binds to the CTKD
[7]
  effect on RSK1/2 S380/S386 autophosphorylation: inhibited
[8]
  effect on AKT phosphorylation: reduced
[9]
  effect on autophosphorylation of FAK1: reduced
[10]
  effect on ERK phosphorylation: only minor effects
[11]
  effect on RPS6 S235/236 phosphorylation: inhibited
[12]
  effect on YB1 S102 phosphorylation: inhibited
H650 and H1155 cells
  synergy, Bliss model of independence: substantial synergy
H1155 cells [2]; ceritinib combined with paclitaxel
  apoptosis, combination: significant increase in apoptosis
H1155 cells [2]
  apoptosis, single drug: no effect
H1155 cells [3]
  synergy with paclitaxel: pronounced synergy
H460 cells [13]
  synergy, CI values: highly synergistic
H460 cells [14]
  combination effect, clonogenic assay: pronounced combination effects
[15]
  response to combination: strong response
[16]
  synergy (Bliss), 3D ex vivo culture: pronounced synergy
[17]
  clinical plasma concentrations: 1.4 to 2.3 µM

## Cc1cc(Nc2ncc(Cl)c(Nc3ccccc3S(=O)(=O)C(C)C)n2)c(OC(C)C)cc1C1CCN(CCCN)CC1 [c-ceritinib]
ALK
  ALK inhibition: Activity was confirmed
EML4-ALK
  binding of EML4-ALK: ability to bind

## c1cc(-c2cnn3cc(-c4ccc(OCCN5CCCCC5)cc4)cnc23)ccn1 [compound C]
H1155 cells [3]
  synergy with paclitaxel: did not synergize
